Consider 9 compounds from ChEMBL document CHEMBL2384964, “Dual-acting histone deacetylase-topoisomerase I inhibitors” (Bioorg Med Chem Lett, 2013).

One assay concerns DU-145. Description: Cytotoxicity against human DU145 cells assessed as inhibition of cell viability after 72 hrs by MTS assay. Format: functional, cell-based. The conditions noted are these: DU-145, 72 h. A digest of the protocol: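 DU-145 prostate carcinoma cells exposed to compound for 72 h; viability read by MTS assay. IC50 values are means of two experiments, each run in triplicate.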
Background: Formazan colour is commonly taken as a measure of viable cells.

Assay [1] concerns the target T1, DNA topoisomerase 1 (Homo sapiens) (UniProt P11387).
T1 sequence (whole entry): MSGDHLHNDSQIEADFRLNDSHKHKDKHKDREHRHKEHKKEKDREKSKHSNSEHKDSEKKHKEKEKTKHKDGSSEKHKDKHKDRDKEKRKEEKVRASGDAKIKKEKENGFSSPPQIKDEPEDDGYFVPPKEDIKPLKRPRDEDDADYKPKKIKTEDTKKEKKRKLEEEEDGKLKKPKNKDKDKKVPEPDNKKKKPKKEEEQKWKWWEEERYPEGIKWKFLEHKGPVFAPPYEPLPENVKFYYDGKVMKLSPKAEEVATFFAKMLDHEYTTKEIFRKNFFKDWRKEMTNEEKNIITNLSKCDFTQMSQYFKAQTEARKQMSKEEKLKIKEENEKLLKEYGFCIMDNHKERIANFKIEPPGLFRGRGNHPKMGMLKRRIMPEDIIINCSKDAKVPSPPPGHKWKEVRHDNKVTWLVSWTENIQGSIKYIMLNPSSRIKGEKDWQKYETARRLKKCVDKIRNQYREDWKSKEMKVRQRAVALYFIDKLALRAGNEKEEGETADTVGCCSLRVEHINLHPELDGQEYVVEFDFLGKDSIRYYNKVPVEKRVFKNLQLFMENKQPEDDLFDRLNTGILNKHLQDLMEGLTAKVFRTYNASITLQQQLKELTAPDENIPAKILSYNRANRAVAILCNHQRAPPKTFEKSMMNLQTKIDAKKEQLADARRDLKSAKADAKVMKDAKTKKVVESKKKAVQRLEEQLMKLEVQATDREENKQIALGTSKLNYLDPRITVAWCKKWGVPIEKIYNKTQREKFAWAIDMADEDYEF
Description: Inhibition of topoisomerase-1 (unknown origin) assessed as reduction of pBR322 plasmid DNA relaxation at 50 uM after 30 mins by agarose gel electrophoresis. A digest of the protocol: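 Supercoiled pBR322 plasmid incubated with Topo I, test agents at 50 μM, SN-38 as positive control. Reactions stopped with SDS, run on agarose gel, DNA stained with a nucleic acid dye; relaxation judged by band migration.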

A further assay deals with T2, Histone deacetylase 8 (Homo sapiens, UniProt Q9BY41).
T2 sequence (Q9BY41 whole entry): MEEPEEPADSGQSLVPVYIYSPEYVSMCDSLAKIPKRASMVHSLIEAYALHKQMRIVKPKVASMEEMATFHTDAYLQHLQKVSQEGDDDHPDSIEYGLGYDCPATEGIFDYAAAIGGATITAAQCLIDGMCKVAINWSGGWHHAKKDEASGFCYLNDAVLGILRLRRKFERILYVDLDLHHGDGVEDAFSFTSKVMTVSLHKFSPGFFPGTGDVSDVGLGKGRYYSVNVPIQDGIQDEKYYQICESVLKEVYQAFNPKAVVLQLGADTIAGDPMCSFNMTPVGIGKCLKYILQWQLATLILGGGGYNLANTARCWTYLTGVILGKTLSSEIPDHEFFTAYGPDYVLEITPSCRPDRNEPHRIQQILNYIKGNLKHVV
Description: Inhibition of HDAC8 in human HeLa cells using Fluor-de-Lys as substrate after 15 mins by fluorescence assay. In kind it is cell-based.

Assay [2] has as its target T3, Protein deacetylase HDAC6 (Homo sapiens, UniProt Q9UBN7).
T3 sequence (Q9UBN7 whole entry): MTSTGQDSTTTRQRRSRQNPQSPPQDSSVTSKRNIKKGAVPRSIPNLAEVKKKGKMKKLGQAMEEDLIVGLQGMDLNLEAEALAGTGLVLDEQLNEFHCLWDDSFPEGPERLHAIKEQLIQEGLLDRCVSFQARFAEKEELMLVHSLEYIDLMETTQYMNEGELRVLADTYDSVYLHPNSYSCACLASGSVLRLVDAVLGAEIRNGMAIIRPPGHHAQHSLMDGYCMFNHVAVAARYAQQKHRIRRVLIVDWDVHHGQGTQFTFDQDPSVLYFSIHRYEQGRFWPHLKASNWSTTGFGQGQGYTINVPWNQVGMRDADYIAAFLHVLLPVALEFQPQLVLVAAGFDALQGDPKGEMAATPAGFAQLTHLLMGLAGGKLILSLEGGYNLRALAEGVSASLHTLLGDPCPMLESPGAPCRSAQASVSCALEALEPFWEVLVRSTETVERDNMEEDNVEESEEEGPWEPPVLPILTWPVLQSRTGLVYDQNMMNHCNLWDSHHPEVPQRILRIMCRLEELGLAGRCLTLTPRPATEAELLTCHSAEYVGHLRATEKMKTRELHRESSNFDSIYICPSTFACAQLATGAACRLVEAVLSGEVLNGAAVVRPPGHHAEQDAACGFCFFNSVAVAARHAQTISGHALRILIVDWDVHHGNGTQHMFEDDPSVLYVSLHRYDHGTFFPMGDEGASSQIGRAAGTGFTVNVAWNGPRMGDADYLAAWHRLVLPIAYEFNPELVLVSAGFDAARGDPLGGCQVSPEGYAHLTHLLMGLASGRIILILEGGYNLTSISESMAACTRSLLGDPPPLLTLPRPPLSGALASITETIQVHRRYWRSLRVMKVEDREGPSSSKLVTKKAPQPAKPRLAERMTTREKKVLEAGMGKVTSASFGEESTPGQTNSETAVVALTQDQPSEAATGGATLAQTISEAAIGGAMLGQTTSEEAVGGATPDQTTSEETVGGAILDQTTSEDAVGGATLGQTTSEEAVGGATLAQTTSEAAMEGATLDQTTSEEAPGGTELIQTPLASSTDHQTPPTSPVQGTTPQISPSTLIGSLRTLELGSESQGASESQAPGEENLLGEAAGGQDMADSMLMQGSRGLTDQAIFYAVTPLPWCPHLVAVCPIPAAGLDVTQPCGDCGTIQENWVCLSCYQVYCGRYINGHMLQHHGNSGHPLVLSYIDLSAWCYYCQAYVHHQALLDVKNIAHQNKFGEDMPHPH
Description: Inhibition of HDAC6 in human HeLa cells using Fluor-de-Lys as substrate after 15 mins by fluorescence assay. In kind it is cell-based.

In assay [3] the target is T4, Histone deacetylase 1 (Homo sapiens, UniProt Q13547). Description: Inhibition of HDAC1 in human HeLa cells using Fluor-de-Lys as substrate after 15 mins by fluorescence assay. In kind it is cell-based.
T4 sequence (Q13547 whole entry): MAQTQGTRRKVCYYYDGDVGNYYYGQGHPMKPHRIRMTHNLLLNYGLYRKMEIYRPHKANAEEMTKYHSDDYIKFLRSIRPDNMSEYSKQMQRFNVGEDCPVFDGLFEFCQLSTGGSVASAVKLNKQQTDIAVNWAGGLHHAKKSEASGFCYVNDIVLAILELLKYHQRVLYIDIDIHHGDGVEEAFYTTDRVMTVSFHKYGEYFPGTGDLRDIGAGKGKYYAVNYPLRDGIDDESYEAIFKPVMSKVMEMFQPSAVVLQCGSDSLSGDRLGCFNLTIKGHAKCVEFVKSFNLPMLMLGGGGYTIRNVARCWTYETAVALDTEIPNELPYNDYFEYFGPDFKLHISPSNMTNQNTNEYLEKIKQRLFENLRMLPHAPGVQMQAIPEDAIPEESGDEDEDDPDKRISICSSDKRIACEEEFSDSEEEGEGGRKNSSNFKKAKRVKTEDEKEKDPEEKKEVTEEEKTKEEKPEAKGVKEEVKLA
Another assay addresses Histone deacetylase. Description: Inhibition of HDAC in human HeLa cells using Fluor-de-Lys as substrate after 15 mins by fluorescence assay. Format: cell-based.
For assay [4], the target named is T5, Histone deacetylase (Homo sapiens) (UniProt Q13547+O15379+Q9UBN7+Q92769+Q9UQL6+Q8WUI4+Q9BY41+Q96DB2+P56524+Q9UKV0+Q969S8). Description: Inhibition of HDAC in human DU145 cells assessed as upregulation of p21waf1 expression after 24 hrs by Western blot analysis. Format: cell-based. The conditions noted are these: DU-145. A digest of the protocol: (§1)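 DU-145 cells treated for 24 h at 2.5 and 5.0 μM (SAHA, conjugates) or 0.1 and 0.5 μM (SN-38); lysates immunoblotted for p21waf1, with actin as loading control.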
For orientation: Immunoblotting shows a protein as a band on a membrane.

Assay [5] addresses T6, Histone deacetylase 8 (Homo sapiens) (UniProt Q9BY41).
T6 sequence (whole entry): T2 sequence (Q9BY41 whole entry)
Description: Inhibition of HDAC8 in human HeLa cells using Fluor-de-Lys as substrate up to 10 uM after 15 mins by fluorescence assay. Format: cell-based. A digest of the protocol: (§2)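 Run by a contract testing laboratory, duplicate wells at each concentration; values reported with standard error.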

For assay [6], the target named is T4, Histone deacetylase 1. Description: Inhibition of HDAC1 in human HeLa cells using Fluor-de-Lys as substrate up to 10 uM after 15 mins by fluorescence assay. Format: cell-based. A digest of the protocol:
as §2

Assay [7] addresses T5, Histone deacetylase (Homo sapiens). Description: Inhibition of HDAC in human HeLa cells using Fluor-de-Lys as substrate up to 10 uM after 15 mins by fluorescence assay. Format: cell-based. A digest of the protocol: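 Enzyme source is HeLa cell nuclear extract with a fluorogenic substrate; fluorescence read near 460 nm. Compound-only wells without enzyme give background (camptothecin emits at 434 nm), which is subtracted. Each value from three independent experiments.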

Assay [8] has the same target. Description: Inhibition of HDAC in human DU145 cells assessed as upregulation of p21waf1 expression at 0.1 to 0.5 uM after 24 hrs by Western blot analysis. To be noted: DU-145. Format: cell-based. A digest of the protocol:
as §1

Calls of active or inactive are those of the source. The rule behind the calls is not given here.

In general, IC50 refers to the concentration at which inhibition is half-maximal. Turning to `CCc1c2c(nc3ccc(OCc4cn(CCCCCCCC(=O)NO)nn4)cc13)-c1cc3c(c(=O)n1C2)COC(=O)[C@]3(O)CC`, the IC50 with DU-145 is 3510 nM; against Histone deacetylase 8, 2600 nM; in assay [2] it was 75 nM; against Histone deacetylase 1 [3] it was 369 nM; against Histone deacetylase, 212.3 nM. Moreover, the “Topo I inhibition (active/inactive)” value in assay [1] is “Active”.

As to `CC[C@@]1(O)C(=O)OCc2c1cc1n(c2=O)Cc2cc3cc(OCc4cn(CCCCCCC(=O)NO)nn4)ccc3nc2-1`, the concentration for half-maximal inhibition (IC50) worked out at 2030 nM in the assay with DU-145; 1050 nM at Histone deacetylase 8; 81 nM in assay [2]; 37 nM at Histone deacetylase 1 [3]; 56.2 nM against Histone deacetylase. Besides, the “Topo I inhibition (active/inactive)” value in assay [1] is “Active”.

`CC[C@@]1(O)C(=O)OCc2c1cc1n(c2=O)Cc2cc3cc(OCc4cn(CCCCCC(=O)NO)nn4)ccc3nc2-1`: the inhibition result in [4] was “Dose-dependent effect”. The IC50 worked out at 1950 nM in the assay on DU-145 and 112.2 nM on Histone deacetylase. Moreover, the “Topo I inhibition (active/inactive)” value in [1] was “Active”.

Consider `CCc1c2c(nc3ccc(OCc4cn(CCCCCCC(=O)NO)nn4)cc13)-c1cc3c(c(=O)n1C2)COC(=O)[C@]3(O)CC`, for which the IC50 in the assay with DU-145 was determined as 3110 nM; in assay [2], 36 nM; against Histone deacetylase 1 [3], 50 nM; at Histone deacetylase, 64.65 nM. Also, the “Topo I inhibition (active/inactive)” value in assay [1] is “Active”. In assay [5], the inhibition result was “inactive”.

Consider `CCc1c2c(nc3ccc(OCc4cn(CCCC(=O)NO)nn4)cc13)-c1cc3c(c(=O)n1C2)COC(=O)[C@]3(O)CC`, for which the IC50 in the assay with DU-145 is 6270 nM; against Histone deacetylase 8 it was 1730 nM; in assay [2], 85 nM. Further, the “Topo I inhibition (active/inactive)” value in assay [1] was “Active”. The inhibition entry (on Histone deacetylase 1 [6]; in assay [7]) was “inactive” in each case.

With `CCc1c2c(nc3ccc(O)cc13)-c1cc3c(c(=O)n1C2)COC(=O)[C@]3(O)CC` [7-ETHYL-10-HYDROXYCAMPTOTHECIN], the inhibition result in [8] is “Active”. For the same compound, the 50% inhibitory concentration (IC50) in the assay on DU-145 worked out at 110 nM. Moreover, in assay [7], the inhibition result is “inactive”.

`CCc1c2c(nc3ccc(OCc4cn(CCCCC(=O)NO)nn4)cc13)-c1cc3c(c(=O)n1C2)COC(=O)[C@]3(O)CC`: the IC50 in the assay with DU-145 came out at 4250 nM; on Histone deacetylase it was 155.4 nM. The “Topo I inhibition (active/inactive)” value in assay [1] was “Active”.

Turning to `CC[C@@]1(O)C(=O)OCc2c1cc1n(c2=O)Cc2cc3cc(OCc4cn(CCCCC(=O)NO)nn4)ccc3nc2-1`, the 50% inhibitory concentration (IC50) was found to be 2500 nM with DU-145, 260 nM in assay [2], 116 nM against Histone deacetylase 1 [3] and 144.5 nM against Histone deacetylase. For the same compound, the “Topo I inhibition (active/inactive)” value in [1] is “Active”. Besides, in assay [5], the inhibition result was “inactive”.

As to `CCc1c2c(nc3ccc(OCc4cn(CCCCCC(=O)NO)nn4)cc13)-c1cc3c(c(=O)n1C2)COC(=O)[C@]3(O)CC`, the inhibition result in assay [4] was “Dose-dependent effect”. Moreover, the IC50 in the assay on DU-145 came to 2050 nM; in assay [2] it was 42 nM; against Histone deacetylase 1 [3] it was 129 nM; at Histone deacetylase, 120.7 nM. In addition, the “Topo I inhibition (active/inactive)” value in assay [1] was “Active”. The inhibition result in assay [5] was “inactive”.
